Sampled rows, rich in hits. Any-hit rate of the full collection: about 4.6%.
GPR7 antag – blocks human GPR7 receptor signaling; P48145; GPR7-expressing cells, fluorescence antagonist assay; inhibition, % at 4.4 µM; actives 1.1% (n = 290,000); AID 1861; in the data active = inhibition above about 16%, passing the limit was not always enough;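 note: cells stimulated with the agonist NPW; 0% = agonist with vehicle and 100% = vehicle without agonist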
OX1R antag-1 – human HCRTR1 antagonism. O43613. CHO/OX1R cells, Fluo-8 calcium fluorescence, orexin A. inhibition, % at 5 µM. actives 0.43% (n = 330,000). AID 434989;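 active = inhibition above its plate's threshold, mean inhibition of all tested compounds on the plate plus 3 SD, cut at about 37% in these data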;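 note: 0% = orexin A challenge wells and 100% = SB-334867-A antagonist wells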
CHO parental Ca – signal in parental CHO cells, OX1R antagonist counter-screen; parental CHO-K1, ATP-induced calcium, Fluo-8 fluorescence; inhibition, % at 5.6 µM; actives 0.63% (n = 330,000); AID 463079;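 active = inhibition above that plate's mean sample inhibition plus 3 SD, cut at about 26% in these data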;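 note: 0% = ATP-challenged DMSO wells and 100% = DMSO wells without ATP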
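Test system: parental CHO cells; detection: calcium-sensitive Fluo-8 fluorescence; evaluation: percent inhibition of calcium signal; also added: ATP as calcium-mobilizing challenge; repeats: one well per compound; control set: ATP-challenged DMSO wells low, unchallenged DMSO wells high; compound: single nominal dose of 5.6 µM per compound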
TAAR1 ag – human TAAR1 agonism | CHO RD-HGA16 TAAR1, Fluo-8 calcium fluorescence; vehicle wells 0%, saturating PEA agonist 100% | Q96RJ0 | AID 624467 | activation, % at 3 µM | actives 0.99% (n = 360,000);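 active = activation above the mean activation of all test compounds in the run plus 3 SD, cut at about 38% in these data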
Target sequence (Q96RJ0 whole entry, looked up): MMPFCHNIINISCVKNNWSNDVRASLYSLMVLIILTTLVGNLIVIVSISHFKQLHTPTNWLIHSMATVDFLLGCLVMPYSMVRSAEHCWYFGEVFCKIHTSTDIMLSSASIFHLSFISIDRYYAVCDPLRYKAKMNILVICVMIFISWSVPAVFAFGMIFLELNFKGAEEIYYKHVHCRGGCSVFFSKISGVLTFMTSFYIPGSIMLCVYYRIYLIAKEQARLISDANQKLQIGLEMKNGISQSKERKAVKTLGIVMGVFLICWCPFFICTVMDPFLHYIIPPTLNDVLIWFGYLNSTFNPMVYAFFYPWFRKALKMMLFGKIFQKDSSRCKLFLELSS
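Benchmarks: low control DMSO, high control PEA (EC100); System: CHO RD-HGA16 cells carrying human TAAR1 plus Gα16; Detection: Fluo-8 fluorescence, 5 s baseline then 140 s kinetic read; Schedule: 17-24 h plating, Fluo-8 75 min 37 °C, 30 min RT; Read-out basis: % activation from peak over basal fluorescence ratio, DMSO-to-PEA scaled.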
OX1R antag-2 – antagonists of human orexin 1 receptor (OX1R). OX1R-expressing cells, FRET antagonist read-out. AID 485270. O43613. actives 1.8% (n = 330,000). inhibition, % at 6.6 µM; in the data active = inhibition mostly above about 38%, no sharp cut-off; inactive = mostly below about 40%;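 note: 0% = agonist challenge alone and 100% = reference antagonist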
TAAR1 antagonist – antagonists of human TAAR1; Q96RJ0; CHO RD-HGA16 TAAR1, Fluo-8 calcium fluorescence, antagonist; inhibition, % at 3 µM; actives 1.5% (n = 360,000); AID 624466;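 active = inhibition above a per-plate cutoff, the mean inhibition of test compounds on that plate plus 3 SD, cut at about 49% in these data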;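 note: 0% = DMSO plus EC80 beta-PEA response and 100% = DMSO alone without agonist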
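Test system: RD-HGA16 CHO cells with stable hTAAR1 and Gα16 / Probe or stimulus: EC80 β-phenethylamine stimulus / Times: seeding 17-24 h prior, 75-min 37 °C, 30-min RT dye loading / Detection: Fluo-8 calcium-sensitive fluorescence / Read-out basis: % inhibition scaled between DMSO and EC80 PEA controls / Repeats: singlicate, one well per test compound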
* = called active by the depositor.

How did CN(C)C(=O)CSc1nnc(-c2cc(-c3cccs3)nc3ccccc23)o1 do in these assays?
GPR7 antag: -13; OX1R antag-1: -9; CHO parental Ca: -34; TAAR1 ag: 15; OX1R antag-2: 37; TAAR1 antagonist: 50*

What do the screens show for `CCCNC(=O)COC(=O)c1cccnc1Nc1ccccc1F`?
GPR7 antag: -12; OX1R antag-1: -3; CHO parental Ca: -11; TAAR1 ag: -2; OX1R antag-2: 34; TAAR1 antagonist: -13

What do the screens show for `Cn1cnnc1SCC(=O)Nc1ccc2nc(SCc3cccc4ccccc34)sc2c1`?
GPR7 antag: 18; OX1R antag-1: -15; CHO parental Ca: -35; TAAR1 ag: 42*; OX1R antag-2: 35; TAAR1 antagonist: 17

What do the screens show for `O=C(Cn1ccc([N+](=O)[O-])n1)NCc1cccnc1`?
GPR7 antag: -15; OX1R antag-1: -14; CHO parental Ca: 16; TAAR1 ag: 7; OX1R antag-2: 11; TAAR1 antagonist: -2

What do the screens show for `O=C(Oc1cc(Cl)ccc1Cl)c1ccc(N2CCOCC2)c([N+](=O)[O-])c1`?
GPR7 antag: -8; OX1R antag-1: -12; CHO parental Ca: -11; TAAR1 ag: 3; OX1R antag-2: 16; TAAR1 antagonist: 1

What do the screens show for `COc1ccc(C2=Nc3ccccc3N(C(=O)c3cccnc3)C2C(=O)NC2CCCC2)cc1` (centres undefined)?
TAAR1 ag: 0; TAAR1 antagonist: -31

Results for Cc1ccnc(NC(=O)c2ccc([N+](=O)[O-])s2)c1 ?
GPR7 antag: 7; OX1R antag-1: -9; CHO parental Ca: 3; TAAR1 ag: 4; OX1R antag-2: 70*; TAAR1 antagonist: -16

What do the screens show for `O=C(CCCC1=NS(=O)(=O)c2ccccc2N1)N1CCN(c2ccc(Cl)cc2)CC1`?
GPR7 antag: -1; OX1R antag-1: -32; CHO parental Ca: -10; TAAR1 ag: 6; OX1R antag-2: 19; TAAR1 antagonist: 11

What do the screens show for `COc1cccc(-c2ccc3c(c2)N(Cc2cccc(F)c2)C(=O)C(C)S3)c1` (centres undefined)?
TAAR1 ag: 2; TAAR1 antagonist: -4

Results for C(=N\NC1=Nc2cccc3cccc1c23)/c1cccnc1 ?
GPR7 antag: -3; OX1R antag-1: 11; CHO parental Ca: -10; TAAR1 ag: 7; OX1R antag-2: 72*; TAAR1 antagonist: 25

How did O=C(CNS(=O)(=O)c1c(Cl)cccc1Cl)OCc1csc(-c2ccccc2)n1 do in these assays?
GPR7 antag: -2; OX1R antag-1: 14; CHO parental Ca: -1; TAAR1 ag: 9; OX1R antag-2: 33; TAAR1 antagonist: 22

How did Cc1cccc(C(=O)OCC(=O)NCc2ccc(Cl)cc2)c1 do in these assays?
TAAR1 ag: 8; TAAR1 antagonist: -15

Results for CCCCn1c(N)c(N(Cc2ccccc2OC)C(=O)c2sccc2C)c(=O)[nH]c1=O ?
OX1R antag-1: -27; CHO parental Ca: 9; TAAR1 ag: 2; OX1R antag-2: 8; TAAR1 antagonist: -6

How did Cc1onc(-c2c(Cl)cccc2Cl)c1C(=O)N1CCCc2ccccc21 do in these assays?
GPR7 antag: -11; OX1R antag-1: 33; CHO parental Ca: -23; TAAR1 ag: -2; OX1R antag-2: 55*; TAAR1 antagonist: -13

What do the screens show for `O=[N+]([O-])c1ccc(S(=O)(=O)N(CC(O)CN2CCCCC2)c2ccccc2)cc1` (centres undefined)?
GPR7 antag: 5; OX1R antag-1: -2; CHO parental Ca: -15; TAAR1 ag: 3; OX1R antag-2: 48*; TAAR1 antagonist: 4

How did O=C(Nc1ccc(Br)cc1)c1cccc(S(=O)(=O)Nc2cnc3ccccc3c2)c1 do in these assays?
GPR7 antag: 9; OX1R antag-1: 5; CHO parental Ca: 42*; TAAR1 ag: 3; OX1R antag-2: 54; TAAR1 antagonist: 21

What do the screens show for `Cc1cccc(-n2c(C)cc(/C=C3\C(=N)N4N=C(CC(C)C)SC4=NC3=O)c2C)c1`?
GPR7 antag: -2; OX1R antag-1: -2; CHO parental Ca: -15; TAAR1 ag: 2; OX1R antag-2: 12; TAAR1 antagonist: 9
